Measured values published in ChEMBL document CHEMBL4014315 (J Med Chem, 2017).
Calls of active or inactive are those of the source. The calls are words filed in the database; no cut-off is given here.

Experiments:
[1] = biological target: T1, Broad substrate specificity ATP-binding cassette transporter ABCG2 (Homo sapiens, UniProt Q9UNQ0); assay: Inhibition of recombinant human GFP-fused ABCG2 expressed in MDCK2 cells assessed as reduction in Hoechst 33342 efflux preincubated for 30 mins followed by Hoechst 33342 addition measured immediately at 60 sec time interval for 120 mins by fluorescence assay; type: cell-based
T1 sequence (Q9UNQ0 whole entry): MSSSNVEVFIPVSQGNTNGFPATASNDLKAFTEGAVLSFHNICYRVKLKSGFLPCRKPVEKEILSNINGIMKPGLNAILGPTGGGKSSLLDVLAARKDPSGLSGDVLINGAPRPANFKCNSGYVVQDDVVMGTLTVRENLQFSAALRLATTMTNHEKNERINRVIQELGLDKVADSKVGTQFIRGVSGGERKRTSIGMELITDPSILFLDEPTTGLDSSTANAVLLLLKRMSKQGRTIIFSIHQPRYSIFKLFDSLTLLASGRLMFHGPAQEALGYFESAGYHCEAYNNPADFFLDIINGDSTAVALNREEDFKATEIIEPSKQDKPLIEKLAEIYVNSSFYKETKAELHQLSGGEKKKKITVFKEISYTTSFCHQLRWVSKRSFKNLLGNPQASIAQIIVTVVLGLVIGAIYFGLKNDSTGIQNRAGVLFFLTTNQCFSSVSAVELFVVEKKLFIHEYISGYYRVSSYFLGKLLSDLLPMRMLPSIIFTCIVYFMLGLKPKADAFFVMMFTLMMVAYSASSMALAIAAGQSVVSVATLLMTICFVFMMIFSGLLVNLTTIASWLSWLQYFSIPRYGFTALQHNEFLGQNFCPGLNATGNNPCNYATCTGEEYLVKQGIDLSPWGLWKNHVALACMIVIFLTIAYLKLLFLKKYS
Procedure, shortened: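 Hoechst 33342 accumulation assay: the dye is an ABCG2 substrate whose fluorescence rises when bound to DNA or embedded in membrane. Intracellular accumulation serves as the read-out of transporter inhibition.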

ABCG2 [2] = biological target: T2, ABCG2 (Homo sapiens, UniProt Q9UNQ0); assay: Inhibition of recombinant human GFP-fused ABCG2 expressed in MDCK2 cells assessed as reduction in Hoechst 33342 efflux at […] preincubated for 30 mins followed by Hoechst 33342 addition measured immediately at 60 sec time interval for 120 mins by fluorescence assay relative to Ko143; type: cell-based; settings: MDCK2 cells expressing recombinant GFP-fused human ABCG2, probe Hoechst 33342, read-out: Imax
T2 sequence (Q9UNQ0 whole entry): T1 sequence (Q9UNQ0 whole entry)

[3] = Cytotoxicity against ABCG2 over-expressing MDCK2 cells assessed as cell growth inhibition after 72 hrs by MTT assay; type: ADME, cell-based, Canis lupus familiaris, MDCK-II; settings: dog
[4] = Cytotoxicity against MDCK2 cells assessed as cell growth inhibition after 72 hrs by MTT assay; type: cell-based, Canis lupus familiaris, MDCK-II; settings: dog
[5] = biological target: T1, Broad substrate specificity ATP-binding cassette transporter ABCG2; assay: Inhibition of human GFP-fused ABCG2 expressed in MDCK2 cells assessed as potentiation of SN-38 induced cytotoxicity by measuring cell viability at 1 uM after 72 hrs by MTT assay; type: cell-based
Procedure, shortened: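 Reversal MTT assay in ABCG2-overexpressing MDCK II cells: SN-38 dilutions were combined with different modulator concentrations. Parental MDCK II cells defined total inhibition, and overexpressing cells without modulator defined no inhibition. GI50 values were plotted against log modulator concentration to derive IC50.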

[6] = biological target: T1, Broad substrate specificity ATP-binding cassette transporter ABCG2; assay: Ratio of IC50 for inhibition of human GFP-fused ABCG2 expressed in MDCK2 cells to EC50 for inhibition of human GFP-fused ABCG2 expressed in MDCK2 cells assessed as potentiation of SN-38 induced cytotoxicity by measuring cell viability; type: cell-based
[7] = biological target: T1, Broad substrate specificity ATP-binding cassette transporter ABCG2; assay: Activation of ABCG2 (unknown origin) ATPase activity expressed in baculovirus infected high five cell membranes by ascorbic acid/ammonia molybdate reaction-based colorimetric analysis; settings: read-out: EC50
Procedure, shortened: (§1)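 Colorimetric ATPase assay of ABCG2 membranes; activity expressed relative to control. Where data were biphasic, a combined increasing plus decreasing logistic equation with the Hill coefficient fixed at one was fitted, giving an activating and an inactivating K.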

ABCG2 [8] = biological target: T2, ABCG2; assay: Activation of ABCG2 (unknown origin) ATPase activity expressed in baculovirus infected high five cell membranes assessed as protein Vmax by ascorbic acid/ammonia molybdate reaction-based colorimetric analysis relative to basal control; settings: read-out: Vmax; procedure, shortened: as §1
[9] = biological target: T1, Broad substrate specificity ATP-binding cassette transporter ABCG2; assay: Non-competitive inhibition of recombinant human GFP-fused ABCG2 expressed in MDCK2 cells up to 100 nM preincubated for 30 mins followed by varying levels of Hoechst 33342 addition measured immediately at 60 sec time interval for 120 mins by Lineweaver-Burk plot analysis; type: cell-based; settings: 2 h
Procedure, shortened: (§2)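 Kinetics were run with Hoechst 33342 as the fluorescent ABCG2 substrate at varying levels, combined with several modulator concentrations. Data were analysed by double-reciprocal Lineweaver-Burk, half-reciprocal Hanes-Woolf and Cornish-Bowden direct linear plots. Changes in Vmax and KM with modulator concentration defined the mode: competitive, non-competitive or mixed type.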

[10] = biological target: T1, Broad substrate specificity ATP-binding cassette transporter ABCG2; assay: Non-competitive inhibition of recombinant human GFP-fused ABCG2 expressed in MDCK2 cells up to 100 nM preincubated for 30 mins followed by varying levels of Hoechst 33342 addition measured immediately at 60 sec time interval for 120 mins by Hanes-Woolf plot analysis; type: cell-based; settings: 2 h; procedure, shortened: as §2
[11] = biological target: T1, Broad substrate specificity ATP-binding cassette transporter ABCG2; assay: Non-competitive inhibition of recombinant human GFP-fused ABCG2 expressed in MDCK2 cells up to 100 nM preincubated for 30 mins followed by varying levels of Hoechst 33342 addition measured immediately at 60 sec time interval for 120 mins by Cornish-Bowden plot analysis; type: cell-based; settings: 2 h; procedure, shortened: as §2
MDCK-II [12] = assay: Cytotoxicity against ABCG2 over-expressing MDCK2 cells assessed as effect on cell proliferation at low concentration after 72 hrs in absence of DMSO and presence of 1% methanol by MTT assay; type: ADME, cell-based, Canis lupus familiaris; settings: dog
Procedure, shortened: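 Modified MTT viability assay in ABCG2-overexpressing MDCK II cells, run without DMSO and with a constant 1% methanol.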

MDCK-II [13] = assay: Potentiation of SN-38 induced cytotoxicity against MDCK2 cells at 0.01 to 5 uM after 72 hrs by MTT assay; type: functional, cell-based; settings: Canis lupus familiaris
Procedure, shortened: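 Parental MDCK II cells were given SN-38 dilutions combined with different modulator concentrations, with viability read by MTT.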

ABCC1 = ABCC1 (Homo sapiens, UniProt P33527); assay: Inhibition of ABCC1 in human H69AR cells assessed as reduction in calcein AM levels at 10 uM preincubated for 30 mins followed by calcein AM addition measured immediately at 60 sec time interval for 60 mins by fluorescence assay relative to Cyclosporine A; type: cell-based; settings: probe calcein AM
ABCC1, sequence (P33527 whole entry): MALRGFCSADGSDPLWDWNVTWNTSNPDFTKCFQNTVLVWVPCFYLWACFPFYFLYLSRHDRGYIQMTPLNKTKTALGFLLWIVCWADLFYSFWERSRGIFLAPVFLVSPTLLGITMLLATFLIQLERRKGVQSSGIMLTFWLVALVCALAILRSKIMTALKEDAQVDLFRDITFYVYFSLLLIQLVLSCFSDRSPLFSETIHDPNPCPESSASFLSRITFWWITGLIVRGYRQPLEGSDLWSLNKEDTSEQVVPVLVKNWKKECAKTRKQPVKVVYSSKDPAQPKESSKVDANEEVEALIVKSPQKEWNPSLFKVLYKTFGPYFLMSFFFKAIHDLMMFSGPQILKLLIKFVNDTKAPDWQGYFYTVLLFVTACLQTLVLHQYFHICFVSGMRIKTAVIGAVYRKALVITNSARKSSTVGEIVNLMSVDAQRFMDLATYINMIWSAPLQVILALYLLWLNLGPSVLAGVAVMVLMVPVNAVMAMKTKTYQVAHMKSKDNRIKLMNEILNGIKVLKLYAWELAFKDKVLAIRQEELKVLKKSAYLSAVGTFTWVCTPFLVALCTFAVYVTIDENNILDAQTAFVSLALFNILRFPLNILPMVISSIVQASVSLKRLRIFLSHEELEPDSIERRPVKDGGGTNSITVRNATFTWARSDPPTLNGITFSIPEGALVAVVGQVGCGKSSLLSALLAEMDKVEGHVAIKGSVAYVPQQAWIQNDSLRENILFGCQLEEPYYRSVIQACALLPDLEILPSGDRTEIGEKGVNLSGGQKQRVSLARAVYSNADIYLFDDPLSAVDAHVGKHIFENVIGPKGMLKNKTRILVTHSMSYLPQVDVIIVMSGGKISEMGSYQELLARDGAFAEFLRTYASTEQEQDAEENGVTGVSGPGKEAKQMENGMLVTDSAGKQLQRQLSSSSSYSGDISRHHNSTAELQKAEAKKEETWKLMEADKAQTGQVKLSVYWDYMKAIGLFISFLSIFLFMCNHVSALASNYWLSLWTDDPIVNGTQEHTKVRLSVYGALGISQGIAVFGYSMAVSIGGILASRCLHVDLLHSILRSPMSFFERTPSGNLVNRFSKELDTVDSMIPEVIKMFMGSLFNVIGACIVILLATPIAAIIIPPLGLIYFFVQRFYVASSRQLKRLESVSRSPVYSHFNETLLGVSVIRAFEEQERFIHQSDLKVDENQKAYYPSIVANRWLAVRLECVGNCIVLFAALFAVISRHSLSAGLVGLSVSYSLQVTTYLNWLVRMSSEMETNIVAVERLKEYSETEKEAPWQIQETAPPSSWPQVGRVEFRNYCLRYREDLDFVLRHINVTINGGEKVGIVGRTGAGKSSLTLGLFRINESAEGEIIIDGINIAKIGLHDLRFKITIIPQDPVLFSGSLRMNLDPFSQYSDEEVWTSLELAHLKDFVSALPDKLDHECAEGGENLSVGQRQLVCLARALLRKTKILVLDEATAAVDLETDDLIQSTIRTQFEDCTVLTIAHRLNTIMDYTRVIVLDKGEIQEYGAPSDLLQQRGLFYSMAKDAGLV
Procedure, shortened: (§3)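 Calcein AM assay in A2780adr cells (ABCB1 overexpressing) and H69AR cells (ABCC1 overexpressing). Compounds were screened at 10 µM, with inhibition relative to cyclosporine A as the total-inhibition control.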

[14] = biological target: ATP-dependent translocase ABCB1 (Homo sapiens, UniProt P08183); assay: Inhibition of ABCB1 in human A2780adr cells assessed as reduction in calcein AM levels preincubated for 30 mins followed by calcein AM addition measured immediately at 60 sec time interval for 60 mins by fluorescence assay; type: cell-based; procedure, shortened: as §3
ATP-dependent translocase ABCB1, sequence (P08183 whole entry): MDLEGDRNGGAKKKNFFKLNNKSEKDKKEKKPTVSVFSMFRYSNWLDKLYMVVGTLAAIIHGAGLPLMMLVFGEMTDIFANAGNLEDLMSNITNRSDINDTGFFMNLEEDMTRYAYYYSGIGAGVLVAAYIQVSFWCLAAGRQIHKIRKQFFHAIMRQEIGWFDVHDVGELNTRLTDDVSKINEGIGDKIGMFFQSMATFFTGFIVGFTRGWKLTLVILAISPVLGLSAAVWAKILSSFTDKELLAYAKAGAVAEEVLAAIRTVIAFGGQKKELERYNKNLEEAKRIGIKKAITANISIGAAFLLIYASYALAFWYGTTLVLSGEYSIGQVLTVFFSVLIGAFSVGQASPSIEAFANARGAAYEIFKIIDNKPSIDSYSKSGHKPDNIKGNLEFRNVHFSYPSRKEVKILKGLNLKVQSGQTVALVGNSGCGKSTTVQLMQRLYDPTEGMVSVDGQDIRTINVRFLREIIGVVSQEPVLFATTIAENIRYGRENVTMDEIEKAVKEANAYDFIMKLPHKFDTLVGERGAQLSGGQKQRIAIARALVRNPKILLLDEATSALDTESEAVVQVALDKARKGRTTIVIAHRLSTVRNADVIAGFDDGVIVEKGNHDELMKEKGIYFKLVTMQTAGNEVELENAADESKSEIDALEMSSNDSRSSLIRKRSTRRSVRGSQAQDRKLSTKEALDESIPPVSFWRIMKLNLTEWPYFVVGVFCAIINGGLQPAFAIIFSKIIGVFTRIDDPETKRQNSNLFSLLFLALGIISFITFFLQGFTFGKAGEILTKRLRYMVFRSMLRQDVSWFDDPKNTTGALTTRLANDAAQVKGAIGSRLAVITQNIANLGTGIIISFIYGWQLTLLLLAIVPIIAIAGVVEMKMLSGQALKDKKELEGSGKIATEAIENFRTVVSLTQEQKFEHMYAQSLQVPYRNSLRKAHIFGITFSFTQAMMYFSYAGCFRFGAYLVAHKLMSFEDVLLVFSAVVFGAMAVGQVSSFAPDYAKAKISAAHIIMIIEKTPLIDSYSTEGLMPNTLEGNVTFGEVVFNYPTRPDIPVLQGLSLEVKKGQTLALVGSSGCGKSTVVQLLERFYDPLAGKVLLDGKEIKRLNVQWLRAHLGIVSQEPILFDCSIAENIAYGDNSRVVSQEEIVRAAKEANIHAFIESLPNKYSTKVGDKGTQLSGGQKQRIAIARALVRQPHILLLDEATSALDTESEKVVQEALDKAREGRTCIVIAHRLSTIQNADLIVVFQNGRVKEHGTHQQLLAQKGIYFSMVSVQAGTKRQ

ABCB1 = ABCB1 (Homo sapiens, UniProt P08183); assay: Inhibition of ABCB1 in human A2780adr cells assessed as reduction in calcein AM levels at 10 uM preincubated for 30 mins followed by calcein AM addition measured immediately at 60 sec time interval for 60 mins by fluorescence assay relative to Cyclosporine A; type: cell-based; settings: probe calcein AM; procedure, shortened: as §3
ABCB1, sequence (P08183 whole entry, the tested form may be a part): as the sequence (P08183 whole entry) above

[15] = biological target: T1, Broad substrate specificity ATP-binding cassette transporter ABCG2; assay: Competitive inhibition of recombinant human GFP-fused ABCG2 expressed in MDCK2 cells up to 5620 nM preincubated for 30 mins followed by varying levels of Hoechst 33342 addition measured immediately at 60 sec time interval for 120 mins by Lineweaver-Burk plot analysis; type: cell-based; settings: 2 h; procedure, shortened: as §2
[16] = biological target: T1, Broad substrate specificity ATP-binding cassette transporter ABCG2; assay: Competitive inhibition of recombinant human GFP-fused ABCG2 expressed in MDCK2 cells up to 5620 nM preincubated for 30 mins followed by varying levels of Hoechst 33342 addition measured immediately at 60 sec time interval for 120 mins by Hanes-Woolf plot analysis; type: cell-based; settings: 2 h; procedure, shortened: as §2
[17] = biological target: T1, Broad substrate specificity ATP-binding cassette transporter ABCG2; assay: Competitive inhibition of recombinant human GFP-fused ABCG2 expressed in MDCK2 cells up to 1000 nM preincubated for 30 mins followed by varying levels of Hoechst 33342 addition measured immediately at 60 sec time interval for 120 mins by Cornish-Bowden plot analysis; type: cell-based; settings: 2 h; procedure, shortened: as §2
[18] = Therapeutic index, ratio of GI50 for ABCG2 over-expressing MDCK2 cells to IC50 for recombinant human GFP-fused ABCG2 expressed in MDCK2 cells; type: cell-based
[19] = biological target: T1, Broad substrate specificity ATP-binding cassette transporter ABCG2; assay: Inhibition of ABCG2 (unknown origin) ATPase activity expressed in baculovirus infected high five cell membranes by ascorbic acid/ammonia molybdate reaction-based colorimetric analysis; procedure, shortened: as §1
[20] = biological target: T1, Broad substrate specificity ATP-binding cassette transporter ABCG2; assay: Mixed type inhibition of recombinant human GFP-fused ABCG2 expressed in MDCK2 cells preincubated for 30 mins followed by varying levels of Hoechst 33342 addition measured immediately at 60 sec time interval for 120 mins by Cornish-Bowden plot analysis; type: cell-based; settings: 2 h; procedure, shortened: as §2
ABCG2 [21] = biological target: T2, ABCG2; assay: Activation of ABCG2 (unknown origin) ATPase activity expressed in baculovirus infected high five cell membranes assessed as protein Vmax at 0.5 uM by ascorbic acid/ammonia molybdate reaction-based colorimetric analysis relative to basal control; settings: read-out: Vmax; procedure, shortened: as §1
ABCG2 [22] = biological target: T2, ABCG2; assay: Activation of ABCG2 (unknown origin) ATPase activity expressed in baculovirus infected high five cell membranes assessed as protein Vmax at 35 uM by ascorbic acid/ammonia molybdate reaction-based colorimetric analysis relative to basal control; settings: read-out: Vmax; procedure, shortened: as §1

| SMILES | IC50 [1] [µM] | Emax at 2 h (ABCG2 [2]) [%] | EC50 [7] [µM] | Emax (ABCG2 [8]) [%] | GI50 at 72 h [3] [µM] | GI50 at 72 h [4] [µM] | inhibition (INH) [5] | Activity (MDCK-II [12]) | Activity (MDCK-II [13]) | TI [18] | further results |
| --- | --- | --- | --- | --- | --- | --- | --- | --- | --- | --- | --- |
| COc1ccc(Nc2nc(-c3ccncc3)nc3ccccc23)cc1 | 0.742 | 80 to 110 | 0.07 | 137 |  |  |  |  |  |  | inhibition at 1 h, 10 µM (ABCC1): 25% |
| COc1cccc(Nc2nc(-c3ccncc3)nc3ccccc23)c1 | 0.558 | 80 to 110 | 0.042 | 132 |  |  |  |  |  |  | IC50 [14]: 5.43 µM; inhibition at 1 h, 10 µM (ABCB1): > 25%; inhibition (INH) [15]: Active; inhibition (INH) [16]: Active; inhibition (INH) [17]: Active |
| FC(F)(F)c1cccc(Nc2nc(-c3ccncc3)nc3ccccc23)c1 | 0.216 | 80 to 110 |  |  | 12.6 | 12.3 |  |  |  | 58.3 | Ki [19]: 28 µM; inhibition (INH) [20]: Active; Emax at 0.5 µM (ABCG2 [21]): 155%; Emax at 35 µM (ABCG2 [22]): 25% |
| FC(F)(F)c1ccc(Nc2nc(-c3ccncc3)nc3ccccc23)cc1 | 0.488 | 80 to 110 |  | 152 | 117 | 166 |  |  |  | 240 | Ki [19]: 27 µM |

Now those with a lower IC50 [1], led by results:

| IC50 [1] [µM] | Emax at 2 h (ABCG2 [2]) [%] | EC50 [7] [µM] | Emax (ABCG2 [8]) [%] | SMILES | GI50 at 72 h [3] [µM] | GI50 at 72 h [4] [µM] | inhibition (INH) [5] | Activity (MDCK-II [12]) | Activity (MDCK-II [13]) | TI [18] | further results |
| --- | --- | --- | --- | --- | --- | --- | --- | --- | --- | --- | --- |
| 0.0641 | 80 to 110 | 0.009 | 164 | O=[N+]([O-])c1ccc(Nc2nc(-c3cccnc3)nc3ccccc23)cc1 | 73.3 | 74.1 | Active | Non-Toxic | inactive |  | Ratio IC50/EC50 [6]: 3; inhibition (INH) [9]: Active; inhibition (INH) [10]: Active; inhibition (INH) [11]: Active |
| 0.108 | 80 to 110 | 0.35 | 151 | N#Cc1cccc(Nc2nc(-c3cccnc3)nc3ccccc23)c1 | 75.3 | 90.7 | Active | Non-Toxic | inactive | 697 |  |
| 0.0988 | 80 to 110 | 1.8 | 154 | Cc1cc(Nc2ccc(O)c([N+](=O)[O-])c2)nc(-c2ccccc2)n1 | 49 | 57.5 | Active | Non-Toxic | inactive | 496 | inhibition at 1 h, 10 µM (ABCC1): 25% |
